Screens from PubChem.
STAT1 blocker = inhibitors of IFN-gamma induced STAT1 signaling; NIH 3T3 STAT1-luciferase reporter, luminescence; inhibition, % at 5.5 µM; actives 0.35% (n = 200,000);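 active means inhibition above a set limit, the mean inhibition across all tested compounds plus 3 SD, cut at about 34% in these data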;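 further: 0% = IFN-gamma with DMSO and 100% = IFN-gamma with 300 µM nifuroxazide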
STAT3 inh = inhibitors of IL-6 induced STAT3 signaling | U3A cells, IL-6 STAT3-luciferase reporter, luminescence; host cell line lacks STAT1 | inhibition, % at 5.5 µM | actives 0.89% (n = 190,000) | AID 862;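 active means inhibition above the mean inhibition across all screened compounds plus 3 SD, cut at about 44% in these data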;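 further: 0% = DMSO only wells and 100% = 100 µM nifuroxazide control wells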
STAT1 activator = activators of IFN-gamma induced STAT1 signaling; NIH 3T3 STAT1-luciferase reporter, luminescence; 100% = IFN-gamma alone, no compound; actives 2.6% (n = 200,000); activation (% of control), % at 5.5 µM;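 active means activation above the screen-wide mean activation plus 3 SD, cut at about 130% in these data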;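 further: raw ratio to IFN-gamma control signal so 100% means no change and 0% no light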
APP 5'UTR act = activates APP 5'UTR luciferase reporter | actives 1% (n = 190,000) | AID 1276 | SH-SY5Y APP 5'UTR luciferase reporter, luminescence; zero percent = DMSO vehicle wells | activation, % at 2 µM;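 active means activation above a set limit, based on mean plus 3 SD of controls, cut at about 140% in these data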
STAT3 act = STAT3 signaling activation; U3A cells, IL-6 STAT3-luciferase reporter, luminescence; 100% = signal with IL-6 EC80 alone; activation (% of control), % at 5.6 µM; actives 0.91% (n = 190,000); AID 871;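 active means activation above the screen-wide mean of compound activation plus 3 SD, cut at about 130% in these data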;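 further: 0% = background luminescence of wells with medium and substrate only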
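Assay system – human STAT1-deficient U3A cells with stable STAT3-luciferase reporter · Also added – IL-6 (33 ng/mL) · Schedule – compound 1 h, then IL-6 6 h at 37 °C · Technique – reporter luminescence signal · Evaluation – % activation versus median of IL-6-stimulated wells · Benchmarks – IL-6-only wells as 100% reference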
NF-kB neuron act = NF-kB expression increase, human neuronal cells; NF-kB reporter expression; stronger effect = higher value; actives 1.6% (n = 190,000); fold change at 12.5 µM; AID 1239; in the data active means fold change above about 3.3
Starred values were filed as active, the others as inactive; . = not tested or not shown. Hits are enriched below; roughly 5.1% of the tested compounds scored in any of these assays.

SMILES	STAT1 blocker	STAT3 inh	STAT1 activator	APP 5'UTR act	STAT3 act	NF-kB neuron act
Cn1c(CNc2nc3ccccc3n2C)nc2ccccc21	-13	4	114	30	100	1.8
CC(C)(C)n1ncc2c(=O)n(CC(=O)NCc3ccco3)cnc21	-29	-21	127	70	119	1.9
Cc1ccc(-c2cn3c(n2)SCC3)cc1	-45	23	141*	107	82	4.1*
CCc1ccc(NC(=O)c2noc3c2CCC3)cc1	-5	-2	104	144*	108	3.4*
CCOC(=O)c1sc(NC(=O)c2ccccc2)cc1C	-49	15	145*	117	94	6.7*
CC(NCc1ccc(F)cc1)C(=O)NC1CCCCC1 (stereo not given)	0	-2	98	-5	103	1.2
Cc1csc(NC(=O)/C=C/c2ccc(C)o2)n1	-17	0	116	88	99	1.8
O=c1[nH]nc(SCc2nc3ccccc3s2)n1C1CC1	-23	-30	120	37	127	1.2
CCC(=O)Nc1c(C(=O)Nc2ccc3c(c2)OCCO3)oc2ccccc12	-51	34	144*	123	77	1.9
FC(F)c1nnc2c(Cl)cc(C(F)(F)F)cn12	3	5	95	6	105	1.2
CCC(Oc1ccccc1)C(=O)Nc1ccc(-c2nnc(-c3ccco3)o2)cc1 (stereo not given)	-36	6	133*	80	96	0.68
c1ccc(-c2nc(-c3ccncc3)no2)cc1	-41	9	138*	103	94	2.2
N/C(=N\OC(=O)/C=C/c1ccc(Br)cc1)c1ccccn1	-23	24	121	188*	78	3.9*
CC1=NN(c2nc(-c3ccc(C)cc3)cs2)C(=O)C1N=Nc1ccccc1O (stereo not given)	-10	-2	108	-52	104	1.8
COc1ccc(-c2cc(=O)c3cc(O)ccc3o2)cc1	-51	.	145*	129	.	6.5*
FC(F)(F)c1cccc(-c2ccc(-c3csnn3)o2)c1	-8	23	108	12	84	1.4
NC(=O)CC[C@@H]1NC(=O)[C@@H]2CCCN2C(=O)c2cc([N+](=O)[O-])cc(I)c2NCCCC[C@@H](C(=O)NC(CC(=O)O)C(N)=O)NC1=O (stereo not given in full)	-4	-7	104	-2	104	1.2
COc1cc(SC)ccc1C(=O)Nc1ccon1	-22	18	120	48	89	2.1
Cc1ccsc1/C=C1\CCC(C2CCCC2)C1=O (stereo not given)	-45	24	140*	202*	82	5.9*
CCCSc1nnc(Nc2ccccc2C)s1	-32	12	129*	50	93	2.1
COc1ccc(NC(=O)/C=C/c2ccccc2)cn1	-46	4	141*	85	93	2.9
O=C(CSc1ccc(-c2ccco2)nn1)NCc1ccccc1	-1	4	101	19	96	1
COc1ccccc1CNC(=O)CSc1nnc2ccc(-c3cccnc3)nn12	1	3	99	-6	101	1
Cc1nc(NC(=O)c2oc3ccccc3c2C)sc1C(=O)N(C)C	-43	21	139*	43	86	2.1
OC(COCc1cccs1)CN1CCN(c2cccc(C(F)(F)F)c2)CC1 (stereo not given)	5	-1	95	-10	100	0.98
SMILES	STAT1 blocker	STAT3 inh	STAT1 activator	APP 5'UTR act	STAT3 act	NF-kB neuron act
CCc1ccc2nc(NC(=O)CCCc3cccs3)sc2c1	-20	-15	118	.	111	1.9
O=C(Nc1ccccc1N1CCOCC1)c1cccc(NS(=O)(=O)c2ccc(F)c(F)c2)c1	-1	8	98	5	97	1.1
Cc1cc(C(=O)COC(=O)c2ccc(Br)o2)c(C)n1C	-37	6	135*	71	100	4*
CN(C)c1ccc(C(=O)N2CC(=O)N(CCc3ccccc3)C(=O)C2)cc1	1	3	99	18	102	0.99
CC(C)C(O)(C#CCN1CCCCCC1)c1ccccc1 (stereo not given)	0	4	99	-5	99	2.1
COc1cccc(C(C(=O)NC(C)(C)C)N(CC(C)C)C(=O)CCC(=O)Nc2cc(C)on2)c1OC (stereo not given)	-4	7	103	-3	99	1
CCCCCCCOc1ccc(OC(=O)c2cccnc2)cc1	-2	19	103	3	85	11*
Cc1cc(C)n(-c2cc(N3CCN(C(=O)c4cccc(F)c4)CC3)ccc2[N+](=O)[O-])n1	5	15	96	0	90	1.1
Cc1csc(NC(=O)/C=C/c2ccc3c(c2)OCO3)n1	44*	88*	59	110	28	1.3
CCCCN(C(=O)CN1CCOCC1)c1c(N)n(CC(C)C)c(=O)[nH]c1=O	-7	2	106	10	95	0.92
COc1ccc(-c2cn3cc(Cl)ccc3n2)cc1OC	-30	-32	127	65	132	2
COC(=O)C1=C(CN2CCCc3ccccc32)NC(=O)NC1c1ccc(F)cc1 (stereo not given)	60*	91*	44	-20	26	0.5
Cc1ccc(/C=C/C(=O)C2C(=O)c3ccccc3C2=O)cc1	34	60*	69	57	54	2.4
Cc1ccc(Nc2nc(N)nc(CSc3nccn3C)n2)cc1	-50	-5	146*	140*	108	3.8*
CN(C)c1ccc(N2CN=C3SCC(=O)N3C2)cc1	-67	-31	160*	136*	128	0.58
OC(CN1CCN(c2cccc(C(F)(F)F)c2)CC1)c1c[nH]c2ccccc12 (stereo not given)	7	-38	94	-1	135*	0.93
CC(C)c1ccc(-c2nnn(CCC(=O)O)n2)cc1	48*	78*	57	-82	39	0.39
COc1ccc(CC(=O)Nc2cccc(-c3nnc(-c4ccccc4)o3)c2)cc1OC	5	40	96	13	70	0.61
Cc1ccc(NC(=O)CSc2ncnc3ccccc23)cc1S(=O)(=O)N1CCCCCC1	14	23	86	-1	82	1.1
O=C(/C=C/Nc1ccccc1C(=O)O)c1cccs1	-47	6	143*	50	94	0.98
CC1CN/C(=C\C(=O)c2ccc(Cl)cc2)C(=O)N1 (stereo not given)	-27	31	125	175*	77	4.7*
O=C(Nc1nc2c(ccc3ccccc32)s1)c1cc([N+](=O)[O-])ccc1N1CCOCC1	-35	-31	131*	20	133*	1.2
C=C(C)C1CC=C(C)/C(=N\NC(=O)CNc2cccc3ccccc23)C1 (stereo not given)	5	-24	96	10	120	0.96
O=C(/C=C/Nc1ccc([N+](=O)[O-])cc1Br)c1cccc2ccccc12	5	-10	96	149*	109	1.7
CCOc1ccc(NC(=O)CSc2nc3c([nH]c4ccccc43)c(=O)n2C)cc1	14	-29	86	-5	134*	1
CN1C(=O)c2ccc(NC(=O)CCS(=O)(=O)c3ccccc3)cc2C1=O	-10	-2	108	39	107	1.1
C(=N\Nc1ncnc2nc[nH]c12)/c1cccs1	-37	22	134*	42	85	1.6
O=S(=O)(Cc1cc(-c2ccc(Cl)cc2)no1)c1ccccc1	-38	12	135*	44	93	2.1
